Assay results from paper PMC11843194 (Experimental and Therapeutic Medicine, 2025).
Like-named read-outs stand apart in the source and are kept apart here.

Legend:
[1] = system: metastatic renal cell carcinoma (mRCC); experiment: Course of metastatic renal cell carcinoma under sunitinib in the patient; format: in vivo, human; conditions: day 186; led to change from sunitinib to axitinib
[2] = clinical practice, sum of sunitinib and N-desethyl sunitinib; cited from earlier work
[3] = format: in vivo, human
Method in brief: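 Routine TDM of trough serum sunitinib and N-desethyl sunitinib in one patient, reported as total concentration (the sum of both); the clinical target trough is 50-100 ng/ml. Sampling: immediately before dasatinib and on days 7, 32, 70 and 84. Sunitinib was given orally at 14 days on/7 days off: 50 mg/day, 37.5 mg/day from day 18, then 50/37.5 mg/day alternately from day 81.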

[4] = Adverse events; format: in vivo, human; conditions: day -30; sunitinib 50 mg/day alone
Method in brief: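 Single patient with metastatic renal cell carcinoma on oral sunitinib monotherapy, 14 days on/7 days off, before dasatinib started (day 1). Adverse events graded by CTCAE. Hand-foot skin reaction was managed with heparinoid cream and diarrhea with bifidobacterial powder.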

[5] = format: in vivo, human; remark: listed apart in the source
Method in brief: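 Serum from the patient was taken 8 h after dasatinib dosing, using the residue of samples drawn for sunitinib TDM, and assayed later by LC-MS/MS (LLOQ 0.5 ng/ml). Samples were from days 7, 32 and 84. Oral dasatinib was given at 60 mg/day, then 50 mg/day from day 28, alongside sunitinib; esomeprazole magnesium was a concomitant drug.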

[6] = system: chronic myeloid leukemia (CML); experiment: Response of chronic myeloid leukemia to dasatinib in the patient; format: in vivo, human; conditions: day 154 after starting dasatinib; BCR::ABL1^IS≤1%
Method in brief: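 Patient with chronic-phase CML took oral dasatinib at 60 mg/day from day 1. Cytogenetic response was defined as BCR::ABL1IS≤1% and assessed on day 154.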

[7] = system: CYP3A4; conditions: cited from earlier work
[8] = cited from earlier work
[9] = rats; ketoconazole combined with sunitinib; cited from earlier work
[10] = day 7, sunitinib 50 mg/day with dasatinib 60 mg/day
[11] = day 32, sunitinib 37.5 mg/day with dasatinib 50 mg/day
[12] = day 84, sunitinib 50.0 and 37.5 mg/day alternately with dasatinib 50 mg/day
[13] = immediately before starting dasatinib, sunitinib 50 mg/day alone, 14 days on/7 days off

For `CCN(CC)CCNC(=O)c1c(C)[nH]c(/C=C2\C(=O)Nc3ccc(F)cc32)c1C` [sunitinib], which “course of RCC metastases” value [1] is on record?
Its value is “pancreatic and left adrenal metastases were enlarged”.

And the “target trough concentration as total sunitinib concentration” value [2]?
The value was 50 to 100 ng/mL.

And the trough serum concentration [3, 10]?
The trough serum concentration was 64.9 ng/mL.

And the trough serum concentration [3, 11]?
The trough serum concentration was 28.6 ng/mL.

What about the trough serum concentration [3, 12] of the same compound?
Its trough serum concentration is 38.7 ng/mL.

What about the trough serum concentration [3, 13] of the same compound?
The trough serum concentration was 63.7 ng/mL.

What about the “diarrhea, CTCAE grade” value [4] of the same compound?
The value was 1.

What about the “hand-foot skin reaction (HFSR), CTCAE grade” value [4] of the same compound?
The value was 1.

With `CCNCCNC(=O)c1c(C)[nH]c(/C=C2\C(=O)Nc3ccc(F)cc32)c1C` [N-desethyl sunitinib] as the compound, how does the trough serum concentration [3, 10] read?
Its trough serum concentration is 12.2 ng/mL.

What about the trough serum concentration [3, 11] of the same compound?
Its trough serum concentration is 4.7 ng/mL.

And the trough serum concentration [3, 12]?
Its trough serum concentration is 7.4 ng/mL.

What about the trough serum concentration [3, 13] of the same compound?
Its trough serum concentration is 13.7 ng/mL.

Which dasatinib serum concentration ([5]; day 7, 8 h after administration, dasatinib 60 mg/day with sunitinib) does the source give for `Cc1nc(Nc2ncc(C(=O)Nc3c(C)cccc3Cl)s2)cc(N2CCN(CCO)CC2)n1` [dasatinib] here?
Its dasatinib serum concentration is 1.16 ng/mL.

And the dasatinib serum concentration ([5]; day 84, 8 h after administration, dasatinib 50 mg/day with sunitinib)?
The dasatinib serum concentration was 2.75 ng/mL.

And the concentration at 8 h ([5]; male, human, serum, oral, 50 mg/day)?
The concentration at 8 h was 3 ng/mL.

And the “response for CML” value [6]?
Its value is “complete cytogenetic response”.

And the CYP3A4 inhibition [7]?
Its CYP3A4 inhibition is “moderate”.

And the solubility [8]?
Its solubility is “pH-dependent”.

And the “effect of dasatinib combination on sunitinib serum concentration” value ([3]; day 7 versus before dasatinib, sunitinib 50 mg/day)?
Its value is “no change”.

With `CC(=O)N1CCN(c2ccc(OCC3COC(Cn4ccnc4)(c4ccc(Cl)cc4Cl)O3)cc2)CC1` (centres unmarked) [ketoconazole] as the compound, how does the “effect of combination on the concentration of sunitinib” value [9] read?
Its value is “significantly increased”.
